Test results published in PMC10786304 (Proceedings of the National Academy of Sciences of the …, 2024).
Converted amounts (≈) assume the structure as drawn.

Experiments:
M. abscessus ATCC 19977 = experiment: microbe, parasite or virus in culture; format: cell-based, Mycobacterium abscessus; details: Mycobacteroides abscessus, ATCC19977, 120 h, read-out: MIC M. abs
[1] = tested on: purified M. smegmatis ATCC 19420 ribosomes; experiment: Mycobacterial cell-free translation inhibition assay; format: biochemical, Mycobacterium smegmatis; details: read-out: IC50 M. smg ribo
[2] = tested on: M. abscessus ATCC 19977 ∆2780c (∆tetV); experiment: MIC, isogenic deletion mutant ∆tetV; format: cell-based, Mycobacterium abscessus; details: for WT/∆2780c ratio: WT MIC divided by ∆tetV MIC
[3] = tested on: M. abscessus ATCC 19977 ∆3508c (∆whiB7); experiment: MIC, isogenic deletion mutant ∆whiB7; format: cell-based, Mycobacterium abscessus; details: versus wild type
[4] = tested on: M. abscessus ATCC 19977 ∆2780c (∆tetV); details: ref [7], [17]; cited from earlier work
[5] = tested on: M. abscessus ATCC 19977 ∆3508c ∆2780c; experiment: MIC, double deletion mutant ∆whiB7 ∆tetV; format: cell-based, Mycobacterium abscessus; details: ∆tetV MIC divided by ∆whiB7 ∆tetV MIC
Mab ATCC 19977 = experiment: Whole-cell accumulation assay; format: cell-based, Mycobacterium abscessus; details: 100 µM compound, 30 min; mean ± SD
Summary of the method: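 Mab grown in MHB2 + 0.05% tyloxapol (37 °C, shaking) to OD600 0.5–0.6 was washed in PBS with 0.05% Tween-80 and 5% glucose. The concentrated suspension was incubated with 100 µM compound (1% DMSO) for 30 min at 37 °C, then washed three times; an aliquot was taken for CFU. Pellets were lysed and filtered supernatant quantified by LC-MS/MS. A = C×V/CFU, normalized to 10^10 CFU. Biological triplicate, mean and SD; ANOVA with Dunnett versus SPC.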

[6] = tested on: 2593-resistant spontaneous Mab mutants (Mab ATCC 19977); experiment: Selection and MIC testing of 2593-resistant spontaneous Mab mutants; format: cell-based, Mycobacterium abscessus; details: cross-resistance test

Compound	MIC (M. abscessus ATCC 19977) [µg/mL]	IC50 [1] [nM]	WT/∆2780c ratio [2]	increase in susceptibility in the ΔtetV strain ([2]; versus wild type) [fold]	increase in susceptibility against the ΔwhiB7 strain [3]	increase in SPC susceptibility of Mab Δ2780c deletion mutants [4] [fold]	∆2780c/∆3508c ∆2780c ratio [5]	whole-cell accumulation (Mab ATCC 19977) [nM/10^10 CFU]	susceptibility of 2593-resistant mutants [6]
CN[C@@H]1[C@H](O)[C@H](NC)[C@H]2O[C@@]3(O)C(=O)C[C@@H](C)O[C@H]3O[C@@H]2[C@H]1O [SPC, spectinomycin]	256 (≈ 770 µM)	800 ± 210	64	64	eightfold	> 100	1	38.2 ± 9.0	–
NCC[C@H](O)C(=O)N[C@@H]1C[C@H](N)[C@@H](O[C@H]2O[C@H](CN)[C@@H](O)[C@H](O)[C@H]2O)[C@H](O)[C@H]1O[C@H]1O[C@H](CO)[C@@H](O)[C@H](N)[C@H]1O [AMK, amikacin]	–	–	1	–	–	–	8	–	remained susceptible
